In ChEMBL document CHEMBL1649562, “Emergence of high levels of extended-spectrum-beta-lactamase-producing gram-negative bacilli in the Asia-Pacific region: data from the Study for Monitoring Antimicrobial Resistance Trends (SMART) program, 2007” (2009):
Activity calls are given as the source filed them.

Tests used:
Escherichia coli [1] = experiment: Antimicrobial activity against extended spectrum beta-lactamase-expressing Escherichia coli assessed as percent susceptible isolates by CLSI method in presence of beta-lactamase inhibitor tazobactem; type: functional
In short: (§1)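 ESBL status was assigned when the ceftazidime or cefotaxime MIC fell at least eightfold (three doubling dilutions) with clavulanic acid, compared with the drug alone. Isolates were identified locally at each site. MICs came from uniform dehydrated broth microdilution panels under CLSI procedure, with susceptibility by CLSI criteria. Daily QC used E. coli ATCC 25922, K. pneumoniae ATCC 700603 (ESBL-positive) and P. aeruginosa ATCC 27853.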

Citrobacter freundii [2] = experiment: Antimicrobial activity against Citrobacter freundii assessed as percent susceptible isolates by CLSI method in presence of beta-lactamase inhibitor tazobactem; type: functional
In short: (§2)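 Site laboratories identified isolates by their local methods. MICs were read from dehydrated broth microdilution panels, the same panel at all sites, following CLSI procedure. Susceptibility was categorized by CLSI interpretive criteria. QC ran daily at each site with E. coli ATCC 25922, K. pneumoniae ATCC 700603 and P. aeruginosa ATCC 27853.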

Proteus mirabilis [3] = experiment: Antimicrobial activity against Proteus mirabilis assessed as percent susceptible isolates by CLSI method in presence of beta-lactamase inhibitor tazobactem; type: functional; in short: as §2
Klebsiella aerogenes [4] = experiment: Antimicrobial activity against Enterobacter aerogenes assessed as percent susceptible isolates by CLSI method in presence of beta-lactamase inhibitor tazobactem; type: functional; in short: as §2
Escherichia coli [5] = experiment: Antimicrobial activity against extended spectrum beta-lactamase-deficient Escherichia coli assessed as percent susceptible isolates by CLSI method in presence of beta-lactamase inhibitor tazobactem; type: functional; in short: as §1
Klebsiella oxytoca [6] = experiment: Antimicrobial activity against extended spectrum beta-lactamase-deficient Klebsiella oxytoca assessed as percent susceptible isolates by CLSI method in presence of beta-lactamase inhibitor tazobactem; type: functional; in short: as §1
Pseudomonas aeruginosa [7] = experiment: Antimicrobial activity against Pseudomonas aeruginosa assessed as percent susceptible isolates by CLSI method in presence of beta-lactamase inhibitor tazobactem; type: functional; in short: as §2
Enterobacter cloacae [8] = experiment: Antimicrobial activity against Enterobacter cloacae assessed as percent susceptible isolates by CLSI method in presence of beta-lactamase inhibitor tazobactem; type: functional; in short: as §2
Klebsiella pneumoniae [9] = experiment: Antimicrobial activity against extended spectrum beta-lactamase-expressing Klebsiella pneumoniae assessed as percent susceptible isolates by CLSI method in presence of beta-lactamase inhibitor tazobactem; type: functional; in short: as §1
Klebsiella pneumoniae [10] = experiment: Antimicrobial activity against extended spectrum beta-lactamase-deficient Klebsiella pneumoniae assessed as percent susceptible isolates by CLSI method in presence of beta-lactamase inhibitor tazobactem; type: functional; in short: as §1
Klebsiella oxytoca [11] = experiment: Antimicrobial activity against extended spectrum beta-lactamase-expressing Klebsiella oxytoca assessed as percent susceptible isolates by CLSI method in presence of beta-lactamase inhibitor tazobactem; type: functional; in short: as §1
Citrobacter freundii [12] = experiment: Antimicrobial activity against Citrobacter freundii assessed as percent susceptible isolates by CLSI method in presence of beta-lactamase inhibitor Sulbactam; type: functional; in short: as §2
Proteus mirabilis [13] = experiment: Antimicrobial activity against Proteus mirabilis assessed as percent susceptible isolates by CLSI method in presence of beta-lactamase inhibitor Sulbactam; type: functional; in short: as §2
Escherichia coli [14] = experiment: Antimicrobial activity against extended spectrum beta-lactamase-deficient Escherichia coli assessed as percent susceptible isolates by CLSI method in presence of beta-lactamase inhibitor Sulbactam; type: functional; in short: as §1
Klebsiella pneumoniae [15] = experiment: Antimicrobial activity against extended spectrum beta-lactamase-deficient Klebsiella pneumoniae assessed as percent susceptible isolates by CLSI method in presence of beta-lactamase inhibitor Sulbactam; type: functional; in short: as §1
Klebsiella oxytoca [16] = experiment: Antimicrobial activity against extended spectrum beta-lactamase-expressing Klebsiella oxytoca assessed as percent susceptible isolates by CLSI method in presence of beta-lactamase inhibitor Sulbactam; type: functional; in short: as §1
Escherichia coli [17] = experiment: Antimicrobial activity against extended spectrum beta-lactamase-expressing Escherichia coli assessed as percent susceptible isolates by CLSI method in presence of beta-lactamase inhibitor Sulbactam; type: functional; in short: as §1
Enterobacter cloacae [18] = experiment: Antimicrobial activity against Enterobacter cloacae assessed as percent susceptible isolates by CLSI method in presence of beta-lactamase inhibitor Sulbactam; type: functional; in short: as §2
Klebsiella pneumoniae [19] = experiment: Antimicrobial activity against extended spectrum beta-lactamase-expressing Klebsiella pneumoniae assessed as percent susceptible isolates by CLSI method in presence of beta-lactamase inhibitor Sulbactam; type: functional; in short: as §1
Klebsiella aerogenes [20] = experiment: Antimicrobial activity against Enterobacter aerogenes assessed as percent susceptible isolates by CLSI method in presence of beta-lactamase inhibitor Sulbactam; type: functional; in short: as §2
Klebsiella oxytoca [21] = experiment: Antimicrobial activity against extended spectrum beta-lactamase-deficient Klebsiella oxytoca assessed as percent susceptible isolates by CLSI method in presence of beta-lactamase inhibitor Sulbactam; type: functional; in short: as §1
Pseudomonas aeruginosa [22] = experiment: Antimicrobial activity against Pseudomonas aeruginosa assessed as percent susceptible isolates by CLSI method in presence of beta-lactamase inhibitor Sulbactam; type: functional, organism-based; in short: as §2
Citrobacter freundii [23] = experiment: Antimicrobial activity against Citrobacter freundii assessed as percent susceptible isolates by CLSI method; type: functional
Proteus mirabilis [24] = experiment: Antimicrobial activity against Proteus mirabilis assessed as percent susceptible isolates by CLSI method; type: functional
Klebsiella pneumoniae [25] = experiment: Antimicrobial activity against extended spectrum beta-lactamase-deficient Klebsiella pneumoniae assessed as percent susceptible isolates by CLSI method; type: functional
Klebsiella oxytoca [26] = experiment: Antimicrobial activity against extended spectrum beta-lactamase-deficient Klebsiella oxytoca assessed as percent susceptible isolates by CLSI method; type: functional
Enterobacter cloacae [27] = experiment: Antimicrobial activity against Enterobacter cloacae assessed as percent susceptible isolates by CLSI method; type: functional
Escherichia coli [28] = experiment: Antimicrobial activity against extended spectrum beta-lactamase-deficient Escherichia coli assessed as percent susceptible isolates by CLSI method; type: functional
Pseudomonas aeruginosa [29] = experiment: Antimicrobial activity against Pseudomonas aeruginosa assessed as percent susceptible isolates by CLSI method; type: functional
Escherichia coli [30] = experiment: Antimicrobial activity against extended spectrum beta-lactamase-expressing Escherichia coli assessed as percent susceptible isolates by CLSI method; type: functional
Klebsiella oxytoca [31] = experiment: Antimicrobial activity against extended spectrum beta-lactamase-expressing Klebsiella oxytoca assessed as percent susceptible isolates by CLSI method; type: functional
Klebsiella aerogenes [32] = experiment: Antimicrobial activity against Enterobacter aerogenes assessed as percent susceptible isolates by CLSI method; type: functional
Klebsiella pneumoniae [33] = experiment: Antimicrobial activity against extended spectrum beta-lactamase-expressing Klebsiella pneumoniae assessed as percent susceptible isolates by CLSI method; type: functional

| Compound | Activity (Citrobacter freundii [23]) [%] | Activity (Proteus mirabilis [24]) [%] | Activity (Klebsiella pneumoniae [25]) [%] | Activity (Klebsiella oxytoca [26]) [%] | Activity (Enterobacter cloacae [27]) [%] | Activity (Escherichia coli [28]) [%] | Activity (Pseudomonas aeruginosa [29]) | Activity (Escherichia coli [30]) [%] | Activity (Klebsiella oxytoca [31]) [%] | Activity (Klebsiella aerogenes [32]) [%] | Activity (Klebsiella pneumoniae [33]) [%] | other results |
| --- | --- | --- | --- | --- | --- | --- | --- | --- | --- | --- | --- | --- |
| CCN1CCN(C(=O)N[C@@H](C(=O)N[C@@H]2C(=O)N3[C@@H]2SC(C)(C)[C@@H]3C(=O)O)c2ccccc2)C(=O)C1=O [PIPERACILLIN] | – | – | – | – | – | – | – | – | – | – | – | Activity (Escherichia coli [1]): 83%; Activity (Citrobacter freundii [2]): 71%; Activity (Proteus mirabilis [3]): 97%; Activity (Klebsiella aerogenes [4]): 69%; Activity (Escherichia coli [5]): 94%; Activity (Klebsiella oxytoca [6]): 100%; Activity (Pseudomonas aeruginosa [7]): 81%; Activity (Enterobacter cloacae [8]): 71%; Activity (Klebsiella pneumoniae [9]): 57%; Activity (Klebsiella pneumoniae [10]): 94%; Activity (Klebsiella oxytoca [11]): 68% |
| CC1(C)S[C@@H]2[C@H](NC(=O)[C@H](N)c3ccccc3)C(=O)N2[C@H]1C(=O)O [AMPICILLIN] | – | – | – | – | – | – | – | – | – | – | – | Activity (Citrobacter freundii [12]): 37%; Activity (Proteus mirabilis [13]): 72%; Activity (Escherichia coli [14]): 43%; Activity (Klebsiella pneumoniae [15]): 76%; Activity (Klebsiella oxytoca [16]): 5%; Activity (Escherichia coli [17]): 5%; Activity (Enterobacter cloacae [18]): 17%; Activity (Klebsiella pneumoniae [19]): 6%; Activity (Klebsiella aerogenes [20]): 31%; Activity (Klebsiella oxytoca [21]): 76%; Activity (Pseudomonas aeruginosa [22]): inactive |
| CO[C@@]1(NC(=O)Cc2cccs2)C(=O)N2C(C(=O)O)=C(COC(N)=O)CS[C@@H]21 [CEFOXITIN] | 16 | 95 | 87 | 97 | 7 | 89 | inactive | 66 | 64 | 22 | 61 | – |
| CC(C)(O/N=C(\C(=O)N[C@@H]1C(=O)N2C(C(=O)[O-])=C(C[n+]3ccccc3)CS[C@H]12)c1csc(N)n1)C(=O)O [CEFTAZIDIME] | 43 | 89 | 97 | 97 | 53 | 95 | 66% | 29 | 27 | 46 | 20 | – |
| NCC[C@H](O)C(=O)N[C@@H]1C[C@H](N)[C@@H](O[C@H]2O[C@H](CN)[C@@H](O)[C@H](O)[C@H]2O)[C@H](O)[C@H]1O[C@H]1O[C@H](CO)[C@@H](O)[C@H](N)[C@H]1O [AMIKACIN] | 84 | 92 | 99 | 100 | 92 | 98 | 85% | 87 | 86 | 83 | 73 | – |
| CO/N=C(\C(=O)N[C@@H]1C(=O)N2C(C(=O)O)=C(CSc3nc(=O)c(O)nn3C)CS[C@H]12)c1csc(N)n1 [CEFTRIAXONE] | 45 | 77 | 97 | 97 | 48 | 96 | 19% | 4 | 9 | 55 | 10 | – |
| CO/N=C(\C(=O)N[C@@H]1C(=O)N2C(C(=O)O)=C(COC(C)=O)CS[C@H]12)c1csc(N)n1 [CEFOTAXIME] | 43 | 77 | 97 | 97 | 49 | 97 | 14% | 5 | 14 | 48 | 9 | – |
| C[C@@H](O)[C@H]1C(=O)N2C(C(=O)O)=C(SCCNC=N)C[C@H]12 [IMIPENEM ANHYDROUS] | 100 | 100 | 100 | 100 | 98 | 100 | 71% | 98 | 100 | 97 | 97 | – |
| C[C@H]1COc2c(N3CCN(C)CC3)c(F)cc3c(=O)c(C(=O)O)cn1c23.C[C@H]1COc2c(N3CCN(C)CC3)c(F)cc3c(=O)c(C(=O)O)cn1c23.O [LEVOFLOXACIN] | 77 | 84 | 94 | 97 | 79 | 72 | 73% | 21 | 41 | 83 | 43 | – |
| C[C@@H](O)[C@H]1C(=O)N2C(C(=O)O)=C(S[C@@H]3CN[C@H](C(=O)Nc4cccc(C(=O)O)c4)C3)[C@H](C)[C@H]12 | 98 | 100 | 99 | 100 | 94 | 100 | inactive | 96 | 100 | 97 | 86 | – |
